Measured values published in ChEMBL document CHEMBL1123395, “Correlation of the in vitro cytotoxic and in vivo antitumor activities of gold(I) coordination complexes” (J Med Chem, 1986).

Tests used:
P388 [1] = assay: Ratio of in vitro cytotoxic potency in P388 / B16 cell lines; type: functional, cell-based; conditions: Mus musculus
Outline: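 Ratio of IC50 in the P388 colony-forming assay (0.17% agarose) to IC50 in the B16 clonogenic assay. Both assays used a 2 h drug exposure and counted colonies against controls.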

Mus musculus = assay: Maximally tolerated dose (MTD) in tumor bearing mice on a daily times 5 ip regimen.; type: functional, organism-based
Outline: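 B6D2F1 mice inoculated ip with 10^6 P388 leukemia cells, randomized into groups of six after the inoculum was checked sterile in thioglycolate broth. Dosing ip on days 1-5, starting 24 h after inoculation. Vehicle was DMA, ethanol and Cremophor (10% final), diluted with saline for lower doses and prepared just before injection. Mortality monitored daily up to 45 days.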

P388 [2] = assay: Antitumor activity expressed as increase in median life span (ILS) measured in mice inoculated (ip) with P388 leukemia cells; type: functional, organism-based; conditions: Mus musculus
Outline: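 Mice B6D2F1, inoculated ip with 10^6 P388 leukemia cells. After 24 h, with the inoculum confirmed free of bacteria by thioglycolate broth, mice were randomized into groups of six. Dosing was ip on days 1-5. The vehicle held DMA, ethanol and Cremophor at 10% final, with dilutions in saline. Mice were monitored daily for 45 days. ILS is the % increase in MST over untreated controls. The value reported is the maximum ILS from dose-response studies bracketing the maximally tolerated dose.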

P388 [3] = assay: Concentration that reduces the number of colonies formed by 50% in a clonogenic assay with P388 leukemia cells.; type: functional, cell-based, Mus musculus
Outline: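 P388 cells were kept in suspension culture. Colony-forming assay was run in 0.17% agarose, with colony formation and IC50 (50% reduction in colonies versus controls) measured as in the B16 assay. That assay used a 2 h exposure and 5 days of colony growth.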

B16 = assay: Concentration that reduces the number of colonies formed by 50% in a clonogenic assay with B16 mouse melanoma cells.; type: functional, cell-based
Outline: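 B16 melanoma F10 monolayers were grown in MEM with 10% calf serum. Cells were plated at 5000/plate and attached overnight. They were exposed to compound for 2 h, diluted from a 2 mM ethanol stock into MEM, then washed with PBS. Colonies of more than 50 cells were grown for 5 days at 37 °C and stained with crystal violet, in triplicate. IC50 is the 50% reduction in colonies versus controls.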

Row | IC50 (P388 [3]) | IC50 (B16) | Substance | Ratio (P388 [1]) | MTD (Mus musculus) | ILSmax (P388 [2])
1 |  |  | GOLD SODIUM THIOMALATE [listing 1 of 2 here] | 1.67 | 300 µM/kg | 24%
2 | 100 µM | 60 µM | GOLD SODIUM THIOMALATE [listing 2 of 2 here] |  |  | 
